From ChEMBL document CHEMBL3997850 (ACS Med Chem Lett, 2017)
Activity calls are given as the source filed them.

Tests used:
[1] = target: T1, Indoleamine 2,3-dioxygenase 1 (Homo sapiens, UniProt P14902); assay: Inhibition of human N-terminal His-tagged IDO1 expressed in Escherichia coli using D-Trp as substrate
[2] = target: T1, Indoleamine 2,3-dioxygenase 1; assay: Inhibition of IDO1 in IFN-gamma-stimulated human HeLa cells assessed as decrease in kynurenine levels after 48 hrs; type: cell-based
Liver [3] = assay: Intrinsic clearance in rat hepatic S9 fraction at 5 uM in presence of UDPGA measured over 30 mins by LC/MS analysis; type: ADME; conditions: s9, 0.5 h
Liver [4] = assay: Intrinsic clearance in rat hepatic S9 fraction at 5 uM in presence of UDPGA/NADPH measured over 30 mins by LC/MS analysis; type: ADME, tissue-based; conditions: s9, 0.5 h
Outline: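 Rat hepatic S9 (2 mg/mL protein) with compound 5 µM, 50 mM Tris-HCl pH 7.5, 8 mM MgCl2, 2 mM NADPH, 2 mM UDPGA, 12.7 µM alamethicin, 37 °C. Reaction started with S9. Aliquots taken over 0–30 min, quenched with acetonitrile, analyzed by LC/MS.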

[5] = Permeability across apical to basolateral side in human Caco2 cells at 50 uM after 120 mins by LC/MS analysis; type: ADME, cell-based; conditions: Caco-2, read-out: permeability
Outline: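 Caco-2 cells (passages 21–45) seeded at 4,000/well on PET transwell filters and used 21–26 days after seeding. Monolayers accepted at TEER ≥300 Ω·cm² and run in Hank's balanced salt solution. After 120 min incubation, receiver-side sample taken, acetonitrile-precipitated, quantified by LC/MS.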

Plasma = assay: Fraction unbound in human plasma after 2 hrs by equilibrium dialysis method; type: ADME, cell-free
Outline: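 Equilibrium dialysis of human plasma (1 mL) containing compound against 1 mL 0.133 M phosphate buffer pH 7.4. Membrane cut-off 10,000 Da, teflon cells rotated at 12 rpm for 2 h at 37 °C. Recovered volumes weighed and matrix-matched 1:1. Acetonitrile precipitation, LC/MS/MS of both sides.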

CT26 [6] = assay: Antitumor activity against mouse CT26 cells allografted in immunocompetent Balb/c mouse assessed as reduction in tumor growth at 30 mg/kg, po measured on day 24 relative to vehicle-treated control; type: functional
CT26 [7] = assay: Antitumor activity against mouse CT26 cells allografted in po dosed Balb/c nu/nu mouse assessed as tumor growth inhibition; type: functional, organism-based
Mus musculus = assay: In vivo inhibition of IDO1 in wild type C57BL/6 mouse assessed as reduction in kynurenine levels in plasma at 50 mg/kg, po qd after 8 hrs by LC/MS/MS analysis; type: functional, organism-based
Outline: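 Fed C57BL/6 mice given a single dose; food then removed. At various timepoints, blood taken by cardiac puncture. Plasma diluted 10-fold in water, TCA protein precipitation, then LC/MS/MS for tryptophan, kynurenine (linear 20–10,000 nM kynurenine, 200–100,000 nM tryptophan) and drug, against aqueous standards.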

Rattus norvegicus = assay: AUC in rat at 5 mg/kg, iv or 5 mg/kg, po by LC/MS/MS analysis; type: ADME, organism-based; conditions: in vivo
Outline: (§1)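 Male rats, 5 mg/kg IV in 10% DMAC/saline or 5 mg/kg oral in 0.5% aqueous methylcellulose. Plasma (EDTA) sampled pre-dose to 24 h. Quantified by acetonitrile precipitation and LC/MS/MS (2–10000 nM range, 0.1 mL). Non-compartmental analysis of concentration–time data.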

[8] = Half life in rat at 5 mg/kg, po by LC/MS/MS analysis; type: ADME, organism-based; conditions: in vivo; outline: as §1
[9] = Half life in cynomolgus monkey at 10 mg/kg, po by LC/MS/MS analysis; type: ADME, organism-based, Macaca fascicularis; conditions: in vivo
Outline: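 Male cynomolgus monkeys given 4 mg/kg IV (5% DMAC, 40% propylene glycol in saline) or 10 mg/kg orally (0.5% methylcellulose). EDTA plasma collected pre-dose through 24 h. Acetonitrile protein precipitation, then LC/MS/MS quantification, linear 2–10000 nM. PK parameters by standard non-compartmental methods.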

[10] = AUC in mouse CT26 cells allografted immunocompetent Balb/c mouse model at 30 mg/kg, po by LC/MS/MS analysis; type: ADME, organism-based; conditions: in vivo

T1 sequence (P14902 whole entry): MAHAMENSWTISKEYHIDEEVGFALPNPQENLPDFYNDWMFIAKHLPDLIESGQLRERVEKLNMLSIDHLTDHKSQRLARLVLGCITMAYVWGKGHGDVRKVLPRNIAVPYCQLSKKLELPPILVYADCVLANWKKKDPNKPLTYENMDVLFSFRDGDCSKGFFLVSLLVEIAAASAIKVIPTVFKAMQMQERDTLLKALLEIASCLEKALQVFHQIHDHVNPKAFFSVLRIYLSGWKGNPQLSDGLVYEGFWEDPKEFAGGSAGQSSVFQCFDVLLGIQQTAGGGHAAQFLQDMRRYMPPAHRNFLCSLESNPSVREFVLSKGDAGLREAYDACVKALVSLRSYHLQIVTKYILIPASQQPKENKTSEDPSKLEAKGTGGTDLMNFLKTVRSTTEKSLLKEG

Row | SMILES | IC50 [1] | IC50 [2] | CLH (Liver [3]) | CLH (Liver [4]) | Papp A→B at 2 h, 50 µM [5] | Fu (Plasma) | AUC (Rattus norvegicus) | half-life [8] | half-life [9] | AUC [10] | Efficacy (CT26 [6]) | TGI (CT26 [7]) | inhibition (Mus musculus)
1 | CCNc1nonc1/C(=N/O)Nc1ccc(F)c(Br)c1 | 180 nM | 35 nM | 1.4 L/h/kg | > 2.2 L/h/kg | – | – | – | – | – | – | – | – | –
2 | O/N=C(\Nc1ccc(F)c(Br)c1)c1nonc1NCc1ccccc1 | 230 nM | 280 nM | 2.1 L/h/kg | > 2.2 L/h/kg | – | < 0.5% | – | – | – | – | – | – | –
3 | NS(=O)(=O)NCCNc1nonc1/C(=N/O)Nc1ccc(F)c(Br)c1 [EPACADOSTAT] | – | – | – | – | – | – | – | – | – | – | 56% | inactive | Active
4 | Nc1nonc1C(=Nc1ccc(F)c(Br)c1)NO | 50 nM | 10 nM | > 2.2 L/h/kg | 1.4 L/h/kg | – | – | – | – | – | – | – | – | –
5 | CN(C)c1nonc1/C(=N/O)Nc1ccc(F)c(Br)c1 | > 5000 nM | > 5000 nM | > 2.2 L/h/kg | > 2.2 L/h/kg | – | – | – | – | – | – | – | – | –
6 | CNc1nonc1/C(=N/O)Nc1ccc(F)c(Br)c1 | 100 nM | 14 nM | > 2.2 L/h/kg | > 2.2 L/h/kg | – | – | – | – | – | – | – | – | –

Now from value to molecule, other results behind:

Row | IC50 [1] | IC50 [2] | CLH (Liver [3]) | CLH (Liver [4]) | Papp A→B at 2 h, 50 µM [5] | Fu (Plasma) | AUC (Rattus norvegicus) | half-life [8] | half-life [9] | AUC [10] | SMILES | Efficacy (CT26 [6]) | TGI (CT26 [7]) | inhibition (Mus musculus)
7 | 200 nM | 100 nM | > 2.2 L/h/kg | > 2.2 L/h/kg | 44 ×10⁻⁶ cm/s | 0.9% | – | – | – | – | COCCNc1nonc1/C(=N/O)Nc1ccc(F)c(Br)c1 | – | – | –
8 | 170 nM | 22 nM | > 2.2 L/h/kg | > 2.2 L/h/kg | 31 ×10⁻⁶ cm/s | 2.3% | – | – | – | – | OCCNc1nonc1/C(=N/O)Nc1ccc(F)c(Br)c1 | – | – | –
9 | 210 nM | 17 nM | 0.9 L/h/kg | 2 L/h/kg | 19 ×10⁻⁶ cm/s | 4.4% | – | – | – | – | CC(=O)NCCNc1nonc1/C(=N/O)Nc1ccc(F)c(Br)c1 | – | – | –
10 | – | – | > 2.2 L/h/kg | > 2.2 L/h/kg | – | – | – | – | – | – | Nc1nonc1C(=NO)Nc1ccc(F)c(Cl)c1 | – | – | –
11 | 120 nM | 11 nM | 0.5 L/h/kg | 0.8 L/h/kg | 4.3 ×10⁻⁶ cm/s | 3.8% | 3.3 µM·h | 162 min | 240 min | 15.1 µM·h | NS(=O)(=O)NCCNc1nonc1C(=NO)Nc1ccc(F)c(Cl)c1 | 13% | – | –
12 | 100 nM | 16 nM | 0.7 L/h/kg | 1.5 L/h/kg | 24 ×10⁻⁶ cm/s | 2.4% | – | – | – | – | CS(=O)(=O)NCCNc1nonc1C(=NO)Nc1ccc(F)c(Br)c1 | – | – | –
13 | 290 nM | 98 nM | 1.1 L/h/kg | 0.9 L/h/kg | 1.8 ×10⁻⁶ cm/s | 6.1% | – | – | – | – | NCCNc1nonc1/C(=N/O)Nc1ccc(F)c(Br)c1 | – | – | –
